S100A4 inh HTS = inhibitors of S100A4-myosin IIA peptide binding, primary screen, biochemical, fluorescence polarization, TAMRA-MyoIIA peptide; inhibition, % at 10.7 µM; Protein S100-A4 (Homo sapiens), P26447; 0.14% of 360,000 active;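 active = mean inhibition of at least 70% across replicates, with every replicate also reaching that level; inconclusive = mean inhibition reaches 70% but some replicates fall short; inactive = mean inhibition below 70%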
Target sequence (P26447 whole entry, looked up): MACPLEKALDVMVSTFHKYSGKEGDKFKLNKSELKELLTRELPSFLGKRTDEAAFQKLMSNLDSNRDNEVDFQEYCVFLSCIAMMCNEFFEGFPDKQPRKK
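assay system = human S100A4 monomer with TAMRA-labelled myosin IIA peptide | also added = labelled myosin peptide probe, 5 nM | incubation = 5 min between mix addition and reading | control set = DMSO and TFP controls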
CDK5 inh = inhibitors of human CDK5/p35 kinase, primary screen, biochemical, single concentration | Recombinant CDK5/p35, ADP-Glo luminescence, 60 min | inhibition, % at 10 µM | 0.01% of 330,000 active | AID 488839, 2010;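 active = highest replicate inhibition of at least 50% and at least 75% of replicates reaching 50%; inconclusive = only one of the two criteria met; inactive = both criteria failed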;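 note: plate controls were DMSO neutral control for no effect and GW8510 at 10 µM for full effect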
CAL PDZ FP-1 = CAL PDZ peptide-binding inhibitors, primary screen, biochemical, fluorescence polarization, Cer-tagged CAL PDZ, HTS | purified CAL PDZ, TMR-peptide fluorescence polarization, 1 h | inhibition, % at 20 µM | 0.02% of 330,000 active | AID 504414, 2011;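 active = highest replicate inhibition of at least 40%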;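 note: plate controls were DMSO neutral control wells for no effect and unlabeled competitor peptide control wells for full effect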
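Assay system – tagged CAL PDZ protein CerCALP, purified · Timing – 1 h at RT · Compound – single point, 20 µM · Measured by – fluorescence polarization from S- and P-plane intensities, G-factor corrected · Evaluation – inhibition from polarization loss · Probe or stimulus – TMR reporter peptide T*-PRC34 · Buffer or medium – pH 7.4 phosphate-saline buffer, reducing agent, detergent, IgG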
Statin myotox sup = suppressors of statin myotoxicity in C2C12 myotubes, primary screen, cell-based, single point, plate reader; C2C12 myotubes + simvastatin, ATP luminescence, 48 h; scaled: DMSO 0, geranylgeraniol control 100; rescue of ATP level, % at 7.49 µM; 0.78% of 330,000 active; AID 602340, 2012;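 active = mean ATP rescue above about 67%, or every replicate alone reaching that limit, limit read from the data, passing the limit was not always enough; inconclusive = no clear call, values can overlap the other calls; inactive = mean under the limit and some replicate under it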;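 note: myotubes were challenged with 10 µM simvastatin during compound exposure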
CAL PDZ FP-2 = untagged CAL PDZ binding inhibitors, primary screen, biochemical, fluorescence polarization, HTS; 0.92% of 300,000 active; AID 602252, 2012; Golgi-associated PDZ and coiled-coil motif-containing protein (Homo sapiens), Q9HD26; inhibition, % at 24.9 µM; purified CAL PDZ, TMR-peptide fluorescence polarization, 1 h;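 active = mean inhibition of at least 30% with at least half of replicates also reaching 30%; inconclusive = no clear call, values can overlap the other calls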;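 note: 0% = DMSO neutral control and 100% = excess unlabeled competitor peptide PRC23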
dFosB activator = activators of delta FosB homodimer, primary screen, biochemical, fluorescence polarization, TAMRA-CDK5 oligo, single point | Protein FosB (Mus musculus), P13346 | 0.99% of 340,000 active | activation, % at 25 µM | purified delta FosB; percent of positive-control signal above neutral wells;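 active = mean activation above about 17%, with every replicate also reaching it, limit read from the data, passing the limit was not always enough; inconclusive = only one of the two conditions met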
Target sequence (P13346 whole entry, looked up): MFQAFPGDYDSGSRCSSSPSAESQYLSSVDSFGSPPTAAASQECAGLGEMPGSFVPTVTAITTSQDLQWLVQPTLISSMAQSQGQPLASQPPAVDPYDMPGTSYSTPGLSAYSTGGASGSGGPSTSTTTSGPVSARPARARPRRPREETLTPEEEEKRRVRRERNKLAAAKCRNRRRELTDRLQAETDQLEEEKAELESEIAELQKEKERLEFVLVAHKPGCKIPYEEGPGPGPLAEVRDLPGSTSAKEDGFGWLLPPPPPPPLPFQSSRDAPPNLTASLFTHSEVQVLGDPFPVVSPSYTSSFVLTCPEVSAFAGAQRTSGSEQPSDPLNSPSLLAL
An asterisk follows results filed as active; ? = inconclusive; / = no result shown. This is a sample that favours compounds with a hit; in the whole collection about 2% have one here.

SMILES | S100A4 inh HTS | CDK5 inh | CAL PDZ FP-1 | Statin myotox sup | CAL PDZ FP-2 | dFosB activator
COCCNC(=O)/C(C#N)=C/c1c(N2CCN(c3ccccc3)CC2)nc2ccccn2c1=O | 0.8 | 0.2 | 1.7 | -0.8 | 57.2* | -11.6
COc1ccc(C(=O)COC(=O)c2ccc(NC(C)=O)cc2)cc1[N+](=O)[O-] | / | -1.3 | -1.4 | / | -4.4 | -5.0
COc1ccc(N=C2S/C(=C\c3cc(C)n(C)c3C)C(=O)N2CC(C)C)cc1 | / | -1.3 | -0.6 | 156.2* | -2.5 | -10.0
COc1ccccc1N(C)S(=O)(=O)c1ccc(Cl)c(C(=O)NCc2ccco2)c1 | -4.6 | -1.4 | -0.4 | -4.2 | / | -7.0
COc1ccccc1NC(=O)COC(=O)c1cnc(C)cn1 | 5.7 | 0.7 | -0.5 | 11.3 | -3.2 | -6.9
CCCCNS(=O)(=O)c1ccc2nc(SCC(N)=O)[nH]c2c1 | -4.0 | -1.2 | 1.0 | -5.9 | -3.9 | -4.3
O=C(C1CCCC1)N1C[C@@H]2[C@H](c3ccccc31)[C@@H](CO)N2C(=O)c1ccccc1F | 115.0* | / | / | -2.3 | / | /
CCOc1ccc(NC(=O)Cn2cc(C(C)=O)c3ccccc32)cc1 | 7.4 | 2.3 | 0.5 | 4.9 | 0.9 | -3.4
CCn1c(=O)c(-c2ccccc2)c(O)c2ccccc21 | / | 1.0 | -0.1 | 1.1 | -1.2 | 1.3
Cc1nn(C)cc1CNC(=O)Nc1cccc(Cl)c1 | / | 1.4 | 0.2 | 113.0* | -3.5 | -1.4
COc1cccc(-c2sc3ccccc3c2-c2ccc(OCCN3CCCC3)cc2)c1 | -9.6 | 2.6 | -2.5 | -16.3 | 1.0 | 6.4
Oc1[nH]c2ccccc2c1C=NCC1CCCO1 (stereo not given) | / | 0.9 | -0.2 | 121.3* | -2.1 | 9.5
O=C1CN(O)C=C2N=c3ccccc3=C2N1c1ccc([N+](=O)[O-])cc1 | -2.0 | -1.0 | -1.5 | / | 76.6* | -4.4
CC(C)C(=O)c1cn(CC(=O)O)c2ccccc12 | 0.7 | 2.1 | -1.7 | -8.3 | 0.0 | -1.4
Oc1[nH]c2ccccc2c1N=Nc1nc(Nc2ccccc2)nc(N2CCOCC2)n1 | 0.5 | 1.2 | -1.6 | -76.6 | -2.9 | 47.1*
COc1ccc(CN(C)C[C@H]2Oc3c(NC(=O)NC(C)C)cccc3C(=O)N([C@H](C)CO)C[C@H]2C)cc1 | 107.1* | / | / | -6.8 | / | /
C/C=C/c1ccc([C@H]2[C@@H](CO)N(C(=O)Nc3ccccc3F)[C@H]2C#N)cc1 | 89.3* | / | / | -1.3 | / | /
c1cc2ccc3ccc(-n4cnnn4)c4ccc(c1)c2c34 | / | -0.2 | / | / | 118.9* | 25.1*
O=C1CC(c2ccc3c(c2)OCCO3)Oc2ccccc21 (stereo not given) | -4.3 | 0.1 | -0.7 | 7.1 | -2.7 | -4.9
C[C@@H]1CN([C@@H](C)CO)C(=O)c2cc(NS(=O)(=O)c3ccc(F)cc3)ccc2O[C@@H](C)CCCCO[C@H]1CN(C)C(=O)NC1CCCCC1 | -5.6 | / | / | -6.2 | / | /
Cc1cc2oc(C(=O)Nc3ccc(S(=O)(=O)Nc4ncccn4)cc3)cc(=O)c2cc1Cl | 3.9 | 1.6 | -0.9 | 1.4 | 90.0* | -4.9
Cn1c(SCC(=O)Nc2ccccc2F)nnc1-c1cccs1 | -1.1 | -0.6 | -0.5 | 4.0 | / | 5.1
O=C(NNC(=O)c1cc(Cl)ccc1O)c1ccc(NS(=O)(=O)c2cccs2)cc1 | -3.6 | -1.0 | -1.2 | 14.3 | 3.4 | -4.4
Fc1cccc(Cc2noc(CN3CCSCC3)n2)c1 | -7.8 | -1.7 | -1.0 | / | 57.4* | -1.5
Cc1oc(C(C)(C)C)cc1C(=O)Nc1ccc2c(c1)OCCO2 | / | 2.6 | -1.6 | 94.8* | 0.7 | 1.8
Cc1ccc(C)c(-n2c(C)cc(/C=N/NC(=O)c3c(C)nc4cc(C)ccn34)c2C)c1 | / | 0.0 | -3.8 | -4.2 | -4.4 | -0.9
